Source: PubChem BioAssay
A selection: hits, their analogues and other compounds. The true share with any hit is near 3.7%.
KCC2 mod – KCC2 (human) Cl- transport modulation | Q9H2X9 | KCC2 cells, thallium flux FluoZin-2 fluorescence | B-score of Tl+ flux slope (higher = more flux/activation; lower = inhibition) at 10 µM | 2.2% of 190,000 active;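 active = thallium flux slope and its plate-corrected score both differing from the plate sample mean at a set confidence after two filtering rounds, in either direction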;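 also: slope of fluorescence scaled to starting intensity during 10 to 20 s after thallium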
Target sequence (Q9H2X9 whole entry, looked up): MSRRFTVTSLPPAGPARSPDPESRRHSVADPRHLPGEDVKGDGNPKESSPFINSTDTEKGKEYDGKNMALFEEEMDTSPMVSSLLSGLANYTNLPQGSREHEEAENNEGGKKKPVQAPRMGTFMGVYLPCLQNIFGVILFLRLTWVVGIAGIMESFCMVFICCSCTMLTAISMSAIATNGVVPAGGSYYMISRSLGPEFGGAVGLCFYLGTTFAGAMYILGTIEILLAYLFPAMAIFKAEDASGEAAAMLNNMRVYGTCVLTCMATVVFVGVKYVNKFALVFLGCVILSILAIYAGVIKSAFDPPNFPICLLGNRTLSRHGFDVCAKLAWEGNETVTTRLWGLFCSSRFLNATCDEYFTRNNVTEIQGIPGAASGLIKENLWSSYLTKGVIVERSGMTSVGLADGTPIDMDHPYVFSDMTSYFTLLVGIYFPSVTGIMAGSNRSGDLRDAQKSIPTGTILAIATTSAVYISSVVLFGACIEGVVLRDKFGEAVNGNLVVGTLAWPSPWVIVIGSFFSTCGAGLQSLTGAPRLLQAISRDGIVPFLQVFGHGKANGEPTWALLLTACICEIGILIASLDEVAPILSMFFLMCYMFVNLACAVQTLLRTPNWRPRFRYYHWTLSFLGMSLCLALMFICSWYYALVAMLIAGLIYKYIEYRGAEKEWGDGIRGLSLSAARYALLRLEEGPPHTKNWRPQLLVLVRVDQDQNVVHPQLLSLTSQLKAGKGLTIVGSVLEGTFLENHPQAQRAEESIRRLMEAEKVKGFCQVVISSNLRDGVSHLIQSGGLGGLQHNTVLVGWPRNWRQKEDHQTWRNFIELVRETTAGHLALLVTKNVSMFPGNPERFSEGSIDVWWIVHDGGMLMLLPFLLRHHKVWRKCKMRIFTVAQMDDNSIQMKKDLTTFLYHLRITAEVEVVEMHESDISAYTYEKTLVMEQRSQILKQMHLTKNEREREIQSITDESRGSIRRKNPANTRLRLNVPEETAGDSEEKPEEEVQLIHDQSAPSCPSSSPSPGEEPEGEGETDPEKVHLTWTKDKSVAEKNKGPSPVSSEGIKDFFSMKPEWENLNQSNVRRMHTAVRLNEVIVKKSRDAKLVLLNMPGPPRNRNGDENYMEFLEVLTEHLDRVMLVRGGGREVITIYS
MT stabilizer – microtubule stabilizers in HeLa cells; 0.83% of 200,000 active; HeLa tubulin immunostaining HCS, 24 h; share of cells brighter than vehicle mean+2SD; % tubulin-high responders, % at 10 µM;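 active = plate Z-score above 3 for both tubulin-high and condensed-nucleus cell shares, with cell loss under 80%, at 10 µM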;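 also: anti alpha tubulin signal scored within the nucleus-defined area of each cell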
DTT redox prof – compounds producing H2O2 with reducing agent – biochemical, NIH compound library profiling, artefact control for MLSCN library redox annotation, primary screen | DTT-dependent redox cycling H2O2, phenol red/HRP absorbance; 100% = 100 µM peroxide control, 0% = buffer | activation, % at 10 µM | 0.03% of 200,000 active;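 active = activation of at least 50% relative to the plate's high and low controls in the primary single-dose screen; inactive = activation below 50%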;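 also: compound incubated with DTT at 0.8 mM final as the reducing agent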
bCat nuc transl – beta-catenin nuclear translocation modulation; 0.3% of 190,000 active; AID 1665; nuclear translocation activity, % at 5 µM; HeLa beta-catenin nuclear translocation, immunofluorescence imaging;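 active = nuclear translocation activity above 50% at 5 µM, with a well cell count of 50 or more; inconclusive = wells under 50 cells across six images, flagged as toxic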;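 also: per-cell ratio of nuclear to cytoplasmic median beta-catenin stain intensity; plate controls were DMSO negative control for no effect and GSK-3 inhibitor IX positive control for full effect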
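Test system: HeLa cells, endogenous beta-catenin; Compound: single 5 µM dose plus 0.02–20 µM confirmation series; Times: compound exposure 24 h at 37°C; Signal: fluorescence imaging of beta-catenin antibody stain plus DAPI; Read-out: % activation, nuclear-to-cytoplasmic median beta-catenin signal ratio per cell.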
ROMK primary – modulators of human ROMK potassium channel; Tet-inducible ROMK, thallium flux fluorescence; actives lie on both sides; B-score at 10 µM; 2% of 130,000 active; AID 1918;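 active = signal ratio slope over the read window, or its plate-corrected B-score, at least 3 SD from the plate mean, either direction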;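 also: B-score of the F/F0 ratio slope over 7 to 12 s after thallium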
KCC2 secondary – confirmation of human KCC2 transport modulators; shares compounds with KCC2 mod; HEK293-KCC2, thallium flux, FluoZin2 fluorescence; stronger effect = higher value; normalised thallium flux (F/F0 slope) at 10 µM; 15% of 3,700 active;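 active = thallium flux slope above the same plate's solvent-only control mean plus 3 SD; inconclusive = the two replicate wells disagree; inactive = no significant difference from solvent-only control wells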
KCC2 bumet counter – thallium flux persisting under bumetanide in KCC2 cells, counter-screen secondary assay | shares compounds with KCC2 mod | HEK293-KCC2 + bumetanide/ouabain, thallium flux FluoZin2; stronger effect = higher value | normalized thallium flux at 10 µM | 49% of 3,700 active | AID 1714;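 active = thallium entry rate above the same plate's blocked-transporter control wells by more than 3 SD; inconclusive = the two repeat wells disagree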;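 also: raw slope of fluorescence over initial fluorescence between 10 and 20 s after thallium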
KCC2 secondary2 – KCC2 (human) modulation, second secondary assay; shares compounds with KCC2 mod; HEK293-KCC2, thallium flux FluoZin2 fluorescence; actives lie on both sides; F/F0 rise rate, 10–20 s post-thallium; normalized thallium flux at 10 µM; 23% of 3,700 active;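 active = thallium flux slope more than 3 SD above or below the plate's solvent-only control mean, mostly below; inconclusive = the two repeat wells disagreed; inactive = no significant shift from solvent-only controls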;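 also: raw slope with 0.1% DMSO as baseline and bumetanide as block control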
HEK293 Tl flux – acts in parental HEK cells, KCC2 counter-screen | shares compounds with KCC2 mod | HEK293 parental cells, thallium flux FluoZin2, ouabain; baseline-ratio fluorescence slope, 10–20 s after thallium | thallium flux rate (normalised fluorescence) at 10 µM | 46% of 3,700 active | AID 1716;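 active = thallium flux rate significantly above the same plate's solvent-only control wells, beyond their mean plus 3 SD; inconclusive = the two replicate wells gave conflicting results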
KCC2 ouabain – KCC2 (human) modulation, ouabain retest; shares compounds with KCC2 mod; HEK293-KCC2, thallium flux FluoZin2 fluorescence; bidirectional: low = inhibitor, high = activator; raw Tl+ flux slope (below DMSO = inhibition, above = activation) at 10 µM; 48% of 3,700 active; AID 1717;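 active = thallium flux slope beyond 3 SD from same-plate DMSO control mean in most replicates, usually higher, sometimes lower; inconclusive = repeat tests gave conflicting results; inactive = no significant difference from controls in most replicates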;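 also: slope of initial-normalized fluorescence between seconds 10 and 20 after thallium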
HEK counter2 – acts in parental HEK cells, second KCC2 counter-screen; AID 1718; 33% of 3,700 active; thallium flux slope at 10 µM; shares compounds with KCC2 mod; HEK293 parental, thallium flux FluoZin-2 fluorescence slope;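 active = thallium flux slope above the same plate's solvent-control mean plus 3 SD in both duplicate wells; inconclusive = duplicate wells that disagreed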;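 also: run without ouabain in cells lacking the KCC2 cotransporter; slope of fluorescence scaled to its starting value between 10 and 20 s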
Starred values were filed as active, the others as inactive; i = inactive; u = inconclusive; x = no result shown.

SMILES | KCC2 mod | MT stabilizer | DTT redox prof | bCat nuc transl | ROMK primary | KCC2 secondary | KCC2 bumet counter | KCC2 secondary2 | HEK293 Tl flux | KCC2 ouabain | HEK counter2
Cc1cn(Cc2ccccc2Cn2cc(C)c(=O)[nH]c2=O)c(=O)[nH]c1=O | 0.31 | x | x | 0 | 0.23 | x | x | x | x | x | x
COc1ccccc1NC(=S)N/N=C/c1cccc(C)c1 | 5.5* | 3 | 0 | 2 | x | 0.011 | 0.016* | 0.034 | 0.012* | 0.026 | 0.011
O=C(O)CSc1nnc(CSc2nc3ccccc3s2)n1-c1ccccc1 | 0.019 | 3 | -1 | -1 | -0.01 | x | x | x | x | x | x
O=C(Oc1cc(Cl)ccc1Cl)c1ccc(N2CCOCC2)c([N+](=O)[O-])c1 | -0.21 | 2 | 0 | -1 | -0.3 | x | x | x | x | x | x
CCOc1ccc(/C=C2\SC(=S)N(NS(=O)(=O)c3ccc(C)cc3)C2=O)cc1OC | 24* | x | x | 2 | x | 0.0065 | 0.039* | 0.029 | 0.021* | u | 0.014*
CC(C)CNC(=O)c1ccc(COc2ccc(Cl)cc2Cl)o1 | -4* | 2 | 3 | -3 | x | 0.0054 | 0.0049 | 0.023* | 0.0062 | 0.013* | 0.0091
CC(C)Nc1oc(Cc2cccc3ccccc23)nc1C#N | -4.5* | 4 | 2 | -2 | x | 0.0068 | 0.0055 | u | u | 0.014* | 0.011
O=C(N/N=C/c1cc(Br)c(Br)o1)c1cccnc1 | 0.47 | 2 | 0 | 7 | x | x | x | x | x | x | x
Cc1nc(SCC(=O)Nc2c(C)nn(C)c2C)c2cnn(-c3ccccc3)c2n1 | -6.8* | 2 | -3 | 3 | x | 0.0069 | 0.0064 | 0.027 | 0.0064 | 0.02 | 0.0093
Cc1ccc(S(=O)(=O)C2C(=O)N(C)C3(C)CC2c2ccccc2O3)cc1 (stereo not drawn) | 0.28 | 5 | 0 | -2 | x | x | x | x | x | x | x
CCCCC(=O)Nc1ccc(C(=O)N(CC)c2ccccc2C)cc1 | -0.13 | 5 | 0 | -3 | 0.068 | x | x | x | x | x | x
CC(C)OCCCN1CN(S(=O)(=O)c2cccs2)c2nc3ccccc3nc21 | -0.91 | x | x | -1 | -0.0057 | x | x | x | x | x | x
Cc1noc(C)c1CSCC(=O)OCC(=O)NC1CCCCC1 | x | 3 | 0 | -2 | 0.72 | 0.0068 | u | 0.03 | 0.0072 | 0.018 | 0.011
CCOCCn1c(CN2CCC(C)CC2)nc2c1c(=O)n(C)c(=O)n2C | 0.091 | 2 | 0 | 0 | -0.16 | x | x | x | x | x | x
O=c1oc2ccccc2c(Nc2ccc(F)cc2)c1[N+](=O)[O-] | -3.4* | 3 | 0 | 2 | 0.14 | 0.0058 | 0.0046 | 0.029 | 0.0063* | 0.017 | u
Cc1cccc(-c2noc(CCCC(=O)Nc3cccnc3)n2)c1 | -5.1* | 6 | 2 | x | x | 0.0069 | 0.0045 | 0.031 | 0.0083 | 0.019 | 0.011
CC(C)C1Cc2c(sc(NC(=S)NC(=O)c3ccccc3)c2C#N)CO1 (stereo not drawn) | 1.1 | 6 | 1 | 0 | x | x | x | x | x | x | x
CN1CCN(C(=S)NC(=O)c2ccc(Cl)cc2)CC1 | 14* | 2 | -1 | 2 | x | 0.0066 | 0.02* | 0.034 | 0.018* | 0.029* | 0.017*
O=C(CN1C(=O)CC(c2ccccc2)S(=O)(=O)c2ccccc21)N1CCCCC1 (stereo not drawn) | 0.5 | 4 | 0 | -2 | 0.54 | x | x | x | x | x | x
O=C1N(Cc2cccc(Cl)c2)C[C@@H]2C[C@@H](c3ccc4nonc4c3)N3CCC[C@@]123 | -0.84 | 3 | -1 | -2 | x | x | x | x | x | x | x
